Peptide text beside a SMILES is read from it.

Test [1] can be described thus: Inhibition of Plasmodium falciparum falcipain-2 after 12 hrs by fluorescence spectroscopy-based on-bead assay. Conditions: concentration not given here. More on the design: concentration or dose not given beside the values. The procedure, abridged:
(§1)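 Library members on resin (PEGA, theoretical loading 0.40 mmol/g; added as DMSO suspension, 0.64 mM final inhibitor) preincubated with enzyme 12 h, then Cbz-Phe-Arg-AMC 40 μM added; AMC release followed by fluorescence (ex 380/em 460 nm). Kinetics compared with inhibitor-free amino-PEGA resin.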

Test [2] addresses Rhodesain (Trypanosoma brucei rhodesiense) (UniProt Q95PM0). As to the kind of experiment: Inhibition of Trypanosoma brucei rhodesiense rhodesain after 12 hrs by fluorescence spectroscopy-based on-bead assay. More on the design: concentration or dose not given beside the values. To be noted: concentration not given here. The procedure, abridged: as §1

Sequence of Rhodesain (Trypanosoma brucei rhodesiense) (Q95PM0 1-450): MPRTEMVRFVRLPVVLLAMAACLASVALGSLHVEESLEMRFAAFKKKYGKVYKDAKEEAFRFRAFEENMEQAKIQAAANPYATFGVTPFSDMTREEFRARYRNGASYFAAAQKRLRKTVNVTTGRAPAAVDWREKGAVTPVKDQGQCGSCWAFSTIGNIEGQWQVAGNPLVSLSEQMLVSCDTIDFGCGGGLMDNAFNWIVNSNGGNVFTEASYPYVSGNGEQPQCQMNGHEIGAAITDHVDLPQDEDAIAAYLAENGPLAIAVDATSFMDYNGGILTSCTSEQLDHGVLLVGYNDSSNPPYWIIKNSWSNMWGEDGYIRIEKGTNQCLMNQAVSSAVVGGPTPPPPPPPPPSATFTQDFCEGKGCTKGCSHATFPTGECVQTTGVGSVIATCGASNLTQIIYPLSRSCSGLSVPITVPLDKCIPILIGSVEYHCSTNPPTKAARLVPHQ

Turning to `CC(C)[C@H](NC(=O)[C@@H](NC(=O)[C@H](Cc1ccccc1)NC(=O)[C@H](C)NC(=O)/C=C/C(=O)NCC(=O)NCC(=O)N[C@@H](Cc1ccccc1)C(=O)O)C(C)C)C(N)=O` (HELM PEPTIDE1{[O=C(/C=C/C(=O)[*:2])NCC(=O)NCC(=O)N[C@@H](Cc1ccccc1)C(=O)O].A.F.V.V.[am]}$$$$V2.0), the figures for the inhibition in test [1] and in test [2] were 27% and 48%, respectively.

In the case of `CC[C@H](C)[C@H](NC(=O)[C@H](C)NC(=O)/C=C/C(=O)NCC(=O)NCC(=O)N[C@@H](Cc1ccccc1)C(=O)O)C(=O)N[C@@H](C)C(=O)N[C@H](C(N)=O)C(C)C` (HELM PEPTIDE1{[O=C(/C=C/C(=O)[*:2])NCC(=O)NCC(=O)N[C@@H](Cc1ccccc1)C(=O)O].A.I.A.V.[am]}$$$$V2.0), the inhibition (in general, how much of the control response was suppressed) in test [1] was determined as 54%; in test [2], 31%.

`CC[C@H](C)[C@H](NC(=O)[C@H](C)NC(=O)/C=C/C(=O)NCC(=O)NCC(=O)N[C@@H](Cc1ccccc1)C(=O)O)C(=O)N[C@@H](CC(C)C)C(=O)N[C@H](C(N)=O)C(C)C` (HELM PEPTIDE1{[O=C(/C=C/C(=O)[*:2])NCC(=O)NCC(=O)N[C@@H](Cc1ccccc1)C(=O)O].A.I.L.V.[am]}$$$$V2.0): the inhibition was 61% in test [1] and 58% in test [2].

`CC[C@H](C)[C@H](NC(=O)[C@H](C)NC(=O)/C=C/C(=O)NCC(=O)NCC(=O)N[C@@H](Cc1ccccc1)C(=O)O)C(=O)N[C@H](C(=O)N[C@H](C(N)=O)C(C)C)C(C)C` (HELM PEPTIDE1{[O=C(/C=C/C(=O)[*:2])NCC(=O)NCC(=O)N[C@@H](Cc1ccccc1)C(=O)O].A.I.V.V.[am]}$$$$V2.0): the inhibition came out at 32% in test [1] and 33% in test [2].

For the compound `CC(C)C[C@H](NC(=O)[C@H](C)NC(=O)/C=C/C(=O)NCC(=O)NCC(=O)N[C@@H](Cc1ccccc1)C(=O)O)C(=O)N[C@@H](C)C(=O)N[C@H](C(N)=O)C(C)C` (HELM PEPTIDE1{[O=C(/C=C/C(=O)[*:2])NCC(=O)NCC(=O)N[C@@H](Cc1ccccc1)C(=O)O].A.L.A.V.[am]}$$$$V2.0), the inhibition in test [1] came to 57%; in test [2] it was 40%.

Consider `CC(C)C[C@H](NC(=O)[C@H](C)NC(=O)/C=C/C(=O)NCC(=O)NCC(=O)N[C@@H](Cc1ccccc1)C(=O)O)C(=O)N[C@H](C(=O)N[C@H](C(N)=O)C(C)C)C(C)C` (HELM PEPTIDE1{[O=C(/C=C/C(=O)[*:2])NCC(=O)NCC(=O)N[C@@H](Cc1ccccc1)C(=O)O].A.L.V.V.[am]}$$$$V2.0), for which the inhibition amounted to 29% in test [1] and 55% in test [2].

In the case of `CC(C)[C@H](NC(=O)[C@H](C)NC(=O)[C@@H](NC(=O)[C@H](C)NC(=O)/C=C/C(=O)NCC(=O)NCC(=O)N[C@@H](Cc1ccccc1)C(=O)O)C1CCCCC1)C(N)=O` (HELM PEPTIDE1{[O=C(/C=C/C(=O)[*:2])NCC(=O)NCC(=O)N[C@@H](Cc1ccccc1)C(=O)O].A.[O=C([C@@H](N[*:1])C1CCCCC1)[*:2]].A.V.[am]}$$$$V2.0), the inhibition in test [1] worked out at 31%; in test [2], 26%.

Consider `CC(C)C[C@H](NC(=O)[C@@H](NC(=O)[C@H](C)NC(=O)/C=C/C(=O)NCC(=O)NCC(=O)N[C@@H](Cc1ccccc1)C(=O)O)C1CCCCC1)C(=O)N[C@H](C(N)=O)C(C)C` (HELM PEPTIDE1{[O=C(/C=C/C(=O)[*:2])NCC(=O)NCC(=O)N[C@@H](Cc1ccccc1)C(=O)O].A.[O=C([C@@H](N[*:1])C1CCCCC1)[*:2]].L.V.[am]}$$$$V2.0), for which the figures for the inhibition in test [1] and in test [2] were 43% and 60%, respectively.

As for `CC(C)[C@H](NC(=O)[C@@H](NC(=O)[C@@H](NC(=O)[C@H](C)NC(=O)/C=C/C(=O)NCC(=O)NCC(=O)N[C@@H](Cc1ccccc1)C(=O)O)C1CCCCC1)C(C)C)C(N)=O` (HELM PEPTIDE1{[O=C(/C=C/C(=O)[*:2])NCC(=O)NCC(=O)N[C@@H](Cc1ccccc1)C(=O)O].A.[O=C([C@@H](N[*:1])C1CCCCC1)[*:2]].V.V.[am]}$$$$V2.0), the inhibition turned out to be 54% in test [1] and 40% in test [2].

`CC(C)[C@H](NC(=O)[C@H](C)NC(=O)[C@@H](NC(=O)[C@H](C)NC(=O)/C=C/C(=O)NCC(=O)NCC(=O)N[C@@H](Cc1ccccc1)C(=O)O)c1ccccc1)C(N)=O` (HELM PEPTIDE1{[O=C(/C=C/C(=O)[*:2])NCC(=O)NCC(=O)N[C@@H](Cc1ccccc1)C(=O)O].A.[Phg].A.V.[am]}$$$$V2.0): the inhibition in test [1] was 41%; in test [2], 16%.

On to `CC(C)C[C@H](NC(=O)[C@@H](NC(=O)[C@H](C)NC(=O)/C=C/C(=O)NCC(=O)NCC(=O)N[C@@H](Cc1ccccc1)C(=O)O)c1ccccc1)C(=O)N[C@H](C(N)=O)C(C)C` (HELM PEPTIDE1{[O=C(/C=C/C(=O)[*:2])NCC(=O)NCC(=O)N[C@@H](Cc1ccccc1)C(=O)O].A.[Phg].L.V.[am]}$$$$V2.0), for which the inhibition in test [1] was found to be 53%; in test [2], 54%.

Consider `CC(C)[C@H](NC(=O)[C@@H](NC(=O)[C@@H](NC(=O)[C@H](C)NC(=O)/C=C/C(=O)NCC(=O)NCC(=O)N[C@@H](Cc1ccccc1)C(=O)O)c1ccccc1)C(C)C)C(N)=O` (HELM PEPTIDE1{[O=C(/C=C/C(=O)[*:2])NCC(=O)NCC(=O)N[C@@H](Cc1ccccc1)C(=O)O].A.[Phg].V.V.[am]}$$$$V2.0), for which the inhibition in test [1] came out at 56%; in test [2], 36%.

Turning to `CC(C)[C@H](NC(=O)[C@H](C)NC(=O)[C@H](Cc1ccccc1)NC(=O)[C@H](Cc1ccccc1)NC(=O)/C=C/C(=O)NCC(=O)NCC(=O)N[C@@H](Cc1ccccc1)C(=O)O)C(N)=O` (HELM PEPTIDE1{[O=C(/C=C/C(=O)[*:2])NCC(=O)NCC(=O)N[C@@H](Cc1ccccc1)C(=O)O].F.F.A.V.[am]}$$$$V2.0), the results for the inhibition in test [1] and in test [2] were 43% and 47%, respectively.

As for `CC(C)C[C@H](NC(=O)[C@H](Cc1ccccc1)NC(=O)[C@H](Cc1ccccc1)NC(=O)/C=C/C(=O)NCC(=O)NCC(=O)N[C@@H](Cc1ccccc1)C(=O)O)C(=O)N[C@H](C(N)=O)C(C)C` (HELM PEPTIDE1{[O=C(/C=C/C(=O)[*:2])NCC(=O)NCC(=O)N[C@@H](Cc1ccccc1)C(=O)O].F.F.L.V.[am]}$$$$V2.0), the figures for the inhibition in test [1] and in test [2] were 41% and 52%, respectively.

As for `CC(C)[C@H](NC(=O)[C@@H](NC(=O)[C@H](Cc1ccccc1)NC(=O)[C@H](Cc1ccccc1)NC(=O)/C=C/C(=O)NCC(=O)NCC(=O)N[C@@H](Cc1ccccc1)C(=O)O)C(C)C)C(N)=O` (HELM PEPTIDE1{[O=C(/C=C/C(=O)[*:2])NCC(=O)NCC(=O)N[C@@H](Cc1ccccc1)C(=O)O].F.F.V.V.[am]}$$$$V2.0), the inhibition was determined as 60% in test [1] and 51% in test [2].

In the case of `CC[C@H](C)[C@H](NC(=O)[C@H](Cc1ccccc1)NC(=O)/C=C/C(=O)NCC(=O)NCC(=O)N[C@@H](Cc1ccccc1)C(=O)O)C(=O)N[C@@H](C)C(=O)N[C@H](C(N)=O)C(C)C` (HELM PEPTIDE1{[O=C(/C=C/C(=O)[*:2])NCC(=O)NCC(=O)N[C@@H](Cc1ccccc1)C(=O)O].F.I.A.V.[am]}$$$$V2.0), the inhibition in test [1] was 52%; in test [2] it was 30%.

On to `CC[C@H](C)[C@H](NC(=O)[C@H](Cc1ccccc1)NC(=O)/C=C/C(=O)NCC(=O)NCC(=O)N[C@@H](Cc1ccccc1)C(=O)O)C(=O)N[C@@H](CC(C)C)C(=O)N[C@H](C(N)=O)C(C)C` (HELM PEPTIDE1{[O=C(/C=C/C(=O)[*:2])NCC(=O)NCC(=O)N[C@@H](Cc1ccccc1)C(=O)O].F.I.L.V.[am]}$$$$V2.0), for which the values for the inhibition in test [1] and in test [2] were 58% and 73%, respectively.

The record behind these values is ChEMBL document CHEMBL1155459, “On-bead screening of a combinatorial fumaric acid derived peptide library yields antiplasmodial cysteine protease inhibitors with unusual peptide sequences” (J Med Chem, 2009).
